From ChEMBL document CHEMBL3108731, “A development of chimeric VEGFR2 TK inhibitor based on two ligand conformers from PDB: 1Y6A complex--medicinal chemistry consequences of a TKs analysis” (Eur J Med Chem, 2014)
Values belong to the molecule of their own block, whether it stands above or below them. Activity calls are given as the source filed them. No cut-off for these calls is given here.

Assays:
[1] = target: Vascular endothelial growth factor receptor 2 (Homo sapiens, UniProt P35968); assay: Inhibition of GST-tagged recombinant human VEGFR2 expressed in Sf9 cells by radiometric assay; type: cell-based
Sequence of Vascular endothelial growth factor receptor 2 (P35968 whole entry): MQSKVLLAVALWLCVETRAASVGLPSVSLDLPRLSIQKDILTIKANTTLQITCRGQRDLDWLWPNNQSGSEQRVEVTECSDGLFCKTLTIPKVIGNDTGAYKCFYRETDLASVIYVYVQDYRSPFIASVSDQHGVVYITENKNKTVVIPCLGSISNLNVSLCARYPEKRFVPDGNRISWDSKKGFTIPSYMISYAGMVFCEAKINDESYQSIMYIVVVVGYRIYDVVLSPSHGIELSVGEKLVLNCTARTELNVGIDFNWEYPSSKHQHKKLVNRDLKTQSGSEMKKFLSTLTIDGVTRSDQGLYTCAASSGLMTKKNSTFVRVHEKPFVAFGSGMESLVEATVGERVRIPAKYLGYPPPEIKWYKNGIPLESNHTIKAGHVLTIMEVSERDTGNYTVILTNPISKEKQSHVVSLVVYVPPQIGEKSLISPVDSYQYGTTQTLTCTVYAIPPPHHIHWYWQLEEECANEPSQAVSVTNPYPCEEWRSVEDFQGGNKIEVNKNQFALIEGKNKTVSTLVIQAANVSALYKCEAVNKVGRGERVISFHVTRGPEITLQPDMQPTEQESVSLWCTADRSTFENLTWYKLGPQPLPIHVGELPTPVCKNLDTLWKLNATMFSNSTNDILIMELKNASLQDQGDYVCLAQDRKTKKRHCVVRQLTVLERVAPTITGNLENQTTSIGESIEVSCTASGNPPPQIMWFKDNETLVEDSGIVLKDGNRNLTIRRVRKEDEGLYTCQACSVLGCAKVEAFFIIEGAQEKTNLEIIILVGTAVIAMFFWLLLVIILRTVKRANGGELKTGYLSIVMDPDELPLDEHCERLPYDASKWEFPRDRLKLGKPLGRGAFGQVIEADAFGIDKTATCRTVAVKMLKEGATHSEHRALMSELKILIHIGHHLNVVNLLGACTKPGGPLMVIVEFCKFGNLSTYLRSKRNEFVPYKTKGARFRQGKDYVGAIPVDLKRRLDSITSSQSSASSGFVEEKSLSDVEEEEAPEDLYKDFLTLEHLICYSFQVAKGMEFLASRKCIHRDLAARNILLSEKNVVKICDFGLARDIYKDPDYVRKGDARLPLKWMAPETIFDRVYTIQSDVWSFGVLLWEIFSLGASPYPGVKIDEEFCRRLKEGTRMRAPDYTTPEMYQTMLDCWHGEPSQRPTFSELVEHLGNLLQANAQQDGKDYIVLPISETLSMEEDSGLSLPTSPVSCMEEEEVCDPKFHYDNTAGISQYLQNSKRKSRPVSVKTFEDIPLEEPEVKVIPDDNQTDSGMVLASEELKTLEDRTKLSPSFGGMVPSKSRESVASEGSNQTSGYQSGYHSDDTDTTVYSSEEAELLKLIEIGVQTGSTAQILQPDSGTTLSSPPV

[2] = Antiproliferative activity against human HT1080 cells after 3 days by MTT assay; type: functional, cell-based; conditions: HT-1080, 72 h
In short: (§1)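 MTT dye-reduction assay: 3×10^3 BAE or 2×10^3 tumour cells in their own growth media were given serial dilutions of compound for 3 days at 37 °C, 5% CO2. MTT (5 mg/ml stock in PBS) was added for 4 h, and formazan was dissolved in 0.04 N HCl/2-propanol and read at 550 nm. IC50 is the concentration giving 50% survival; values are mean ± S.D. of at least three experiments in triplicate.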

Danio rerio [3] = organism: Danio rerio; assay: Antiangiogenic activity in zebrafish embryo at 20 uM up to 24 hrs by GFP assay; type: functional
In short: (§2)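 Embryos of transgenic Zebrafish line TG(fli1:EGFP)y1 were used; a fli-1 promoter drives GFP expression in the endothelium. Embryos were incubated with different compound concentrations, and angiogenesis was assessed by live fluorescence imaging. Data are the percentage of treated embryos showing inhibited angiogenesis.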

BAEC [4] = assay: Antiangiogenic activity in BAEC assessed as inhibition of cell migration to extracellular matrix at 1 uM after 7 hrs by wound-healing assay; type: functional; conditions: Bos taurus
In short: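 Confluent BAEC monolayers were wounded with a pipette tip to give one 1 mm-wide acellular lane. After washing, cells received complete medium without or with compound. The same fields were photographed at 0 and 7 h. Regrowth into the cell-free area was expressed as % recovered area, mean ± SD, n = 3.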

Danio rerio [5] = organism: Danio rerio; assay: Toxicity in zebrafish embryo up to 24 hrs by GFP assay; type: organism-based; conditions: in vivo
HL-60 = assay: Antiproliferative activity against human HL60 cells after 3 days by MTT assay; type: functional, cell-based; conditions: HL-60, 72 h; in short: as §1
Danio rerio [6] = organism: Danio rerio; assay: Antiangiogenic activity in zebrafish embryo at 10 uM up to 24 hrs by GFP assay; type: functional; in short: as §2
HT-29 = assay: Antiproliferative activity against human HT-29 cells after 3 days by MTT assay; type: functional, cell-based; conditions: HT-29, 72 h; in short: as §1
BAEC [7] = assay: Antiangiogenic activity in BAEC assessed as inhibition of capillary tube formation after 7 hrs by matrigel assay; type: functional; conditions: Bos taurus
In short: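 BAE cells (5×10^4 per well) in DMEM were seeded on Matrigel (about 10.5 mg/mL) that had polymerized at 37 °C for at least 30 min. Cells were given compound at several amounts and kept at 37 °C, 5% CO2 for 7 h. Cord/tube formation was viewed at 200×. Each concentration was run in duplicate and scored by two independent observers.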

Danio rerio [8] = organism: Danio rerio; assay: Antiangiogenic activity in zebrafish embryo assessed as inhibition of intersegmental blood vessel growth at 10 uM up to 24 hrs by GFP assay; type: functional, organism-based; in short: as §2
[9] = Antiproliferative activity against BAEC after 3 days by MTT assay; type: functional; conditions: Bos taurus, 72 h; in short: as §1
MDA-MB-231 = assay: Antiproliferative activity against human MDA-MB-231 cells after 3 days by MTT assay; type: functional, cell-based; conditions: MDA-MB-231, 72 h; in short: as §1
U2OS = assay: Antiproliferative activity against human U2OS cells after 3 days by MTT assay; type: functional, cell-based; conditions: 72 h; in short: as §1
Danio rerio [10] = organism: Danio rerio; assay: Antiangiogenic activity in zebrafish embryo up to 24 hrs by GFP assay; type: functional, organism-based; in short: as §2
BAEC [11] = assay: Induction of apoptosis in BAEC assessed as chromatin condensation at 0.5 to 1 uM after 14 hrs by Hoechst staining; type: functional; conditions: Bos taurus
In short: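 Subconfluent BAE cells on chamber slides were treated for 14 h with the indicated concentrations in complete medium. Cells were then PBS-washed, formalin-fixed and stained with Hoechst for 2 min. Nuclear morphology (chromatin condensation) was examined by fluorescence microscopy.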

Danio rerio [12] = organism: Danio rerio; assay: Antiangiogenic activity in zebrafish embryo at 5 uM up to 24 hrs by GFP assay; type: functional; in short: as §2

IC50 [1]: 202 nM
SMILES: CCS(=O)(=O)c1ccc(OC)c(Nc2ncc(-c3cc(Br)cc(-c4ccccn4)c3)o2)c1

IC50 [1]: 51.2 nM
SMILES: CCS(=O)(=O)c1ccc(OC)c(Nc2ncc(-c3cc(-c4cccnc4)cc(-c4ccccn4)c3)o2)c1

IC50 (HL-60): 17800 nM
IC50 (HT-29): 15200 nM
IC50 [1]: 15.1 nM
IC50 (MDA-MB-231): 3990 nM
IC50 (U2OS): 2030 nM
SMILES: CCS(=O)(=O)c1ccc(OC)c(Nc2ncc(-c3cc(-c4ccccn4)cc(-c4ccccn4)c3)o2)c1
IC50 [2]: 2430 nM
inhibition (INH) (Danio rerio [3]): 87%
inhibition (BAEC [4]): Active
Activity (Danio rerio [5]): Non-toxic
inhibition (INH) (Danio rerio [6]): 53%
inhibition (BAEC [7]): Dose-dependent effect
inhibition (Danio rerio [8]): Active
IC50 [9]: 370 nM
inhibition (Danio rerio [10]): Dose-dependent effect
Activity (BAEC [11]): Active
inhibition (INH) (Danio rerio [12]): 7%

IC50 [1]: 170 nM
SMILES: CCS(=O)(=O)c1ccc(OC)c(Nc2ncc(-c3cc(-c4cccnc4)cc(-c4cccnc4)c3)o2)c1
